Data reported in ChEMBL document CHEMBL3046908, “Nematicidal activity of (E,E)-2,4-decadienal and (E)-2-decenal from Ailanthus altissima against Meloidogyne javanica” (J Agric Food Chem, 2012).
In brackets after ≈: the same amount, converted by molar mass. Activity calls are given as the source filed them. The calls are words filed in the database; no cut-off is given here.

What was measured:
Assay type in all cases: functional, organism-based
Meloidogyne javanica [1] = assay: Nematicidal Activity against Meloidogyne javanica (root-knot nematode) assessed as death/paralysis of nematodes at 1 hr after immersion in test solution
Method in brief: (§1)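 J2 of an Italian M. javanica population reared two months on tomato in a glasshouse at 25+2 °C. Pure compounds were made up as double-strength solutions (methanol ≤1% v/v final, tween in water) and mixed 1:1 with 15 J2 per well, covered, dark, 28 °C. Paralysis was scored by microscope, 5 replicates, run twice, Schneider-Orelli corrected, EC50 by regression.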

Meloidogyne javanica [2] = assay: Nematicidal Activity against Meloidogyne javanica (root-knot nematode) assessed as death/paralysis of nematodes at 1 day after immersion in test solution; details: 24 h; method in brief: as §1
Meloidogyne javanica [3] = assay: Nematicidal Activity against Meloidogyne javanica (root-knot nematode) assessed as death/paralysis of nematodes at 25 to 1000 mg/l at 1 hr after immersion in test solution
Method in brief: (§2)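 Second-stage juveniles (J2) came from an Italian M. javanica population reared two months on tomato in a glasshouse at 25±2 °C. Solutions at double strength were mixed 1:1 with 15 J2 per well, covered, in the dark at 28 °C. Methanol was ≤1% v/v final, and water and 0.3% tween controls were run. Paralysis was scored at 10×. Five replicates per treatment, experiment done twice. Control-corrected (Schneider-Orelli) EC50 was obtained by regression.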

Meloidogyne javanica [4] = assay: Nematicidal Activity against Meloidogyne javanica (root-knot nematode) assessed as death/paralysis of nematodes at 25 to 1000 mg/l at 1 day after immersion in test solution; method in brief: as §2

SMILES	EC50 (Meloidogyne javanica [1]) [mg/L]	EC50 (Meloidogyne javanica [2]) [mg/L]	Activity (Meloidogyne javanica [3])	Activity (Meloidogyne javanica [4])
CCCCCCC/C=C/C=O [TRANS-2-DECENAL]	11.8 (≈ 76.2 µM)	20.4 (≈ 132 µM)	–	–
O=Cc1ccco1 [FURFURAL]	> 25	21.8 (≈ 227 µM)	–	–
CCCCCC=O	–	–	inactive	inactive
CCCCC/C=C/C=O	–	> 25	inactive	–
CCCCCCCCC=O [NONANAL]	> 50	–	–	inactive
CCOP(=O)(SC(C)CC)N1CCSC1=O (stereo not given) [FOSTHIAZATE]	> 25	15.9 (≈ 56.1 µM)	–	–
CCCCCCCC/C=C/C=O	> 25	> 25	–	–
O=Cc1ccc(CO)o1 [AES-103]	> 25	> 25	–	–
CCCCC/C=C/C=C/C=O	7.53 (≈ 49.5 µM)	11.7 (≈ 76.9 µM)	–	–
CCCCCCC=O	–	–	inactive	inactive
